Screening results from PubChem BioAssay.
S100A4 MyoIIA – S100A4-myosin IIA interaction inhibition; inhibition, % at 10.7 µM; P26447; S100A4/TAMRA-MyoIIA peptide fluorescence polarization; actives 0.14% (n = 360,000); AID 652163;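 active = mean inhibition of at least 70% across replicates, with every replicate also reaching that level; inconclusive = mean inhibition reaches 70% but some replicates fall short; inactive = mean inhibition below 70%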
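Compound dosing: one dose per compound; test system: human S100A4 monomer with TAMRA-labelled myosin IIA peptide; probe or stimulus: TAMRA-labelled myosin IIA heavy-chain peptide probe, 5 nM; medium: HEPES buffer with Ca2+, pH 7.2; schedule: 5 min incubation before reading; benchmarks: neutral control DMSO, positive control TFP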
SIRT5 inh – sirtuin-5 (human) deacylase inhibition | Q9NXA8 | Purified SirT5, succinyl-peptide AMC, trypsin-coupled fluorescence | inhibition, % at 15 µM | actives 1.1% (n = 330,000); in the data active = inhibition above about 15%; inconclusive = no clear call, values can overlap the other calls
Ecoli rRNA inh – inhibitors of bacterial rRNA selective over humanized ribosomes; actives 1.6% (n = 350,000); GFP signal change (wild-type ribosome), % (test concentration not listed); E. coli WT GFP vs humanized-ribosome RFP mutants, fluorescence, 24 h; active compounds read low; DMSO median 0, no signal -100;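 active = significant combined selectivity score with lowered wild-type GFP, culture density cut under 30%, mutant RFP and density less affected; inactive = any of these conditions unmet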
E-selectin induc – induces E-selectin expression in human endothelial cells | P16581 | HUVEC E-selectin immunofluorescence imaging; normalized: neutral wells 0, TNF-alpha wells 100 | activation, % at 7.58 µM | actives 0.37% (n = 260,000) | AID 686992;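 active = mean E-selectin-positive cell signal at least 10% of the positive control, reached in at least 60% of replicates, without over 20% cell loss; inconclusive = no rule given, readout overlaps actives, possibly toxicity-flagged; inactive = the rest, including those meeting only one limit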
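Read-out basis: % PE-positive cells; Test system: HUVEC primary endothelial cells; Technique: immunofluorescence imaging; Dosing: single-point compound dose.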
ERAP1 HTS inh – ERAP1 (human) enzyme inhibition | actives 0.15% (n = 340,000) | recombinant ERAP1, Leu-AMC fluorescence, 60 min | inhibition, % at 10.7 µM | Q9NZ08;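 active = mean replicate inhibition of at least 30%, or all replicates individually reaching that 30% level; inactive = mean below 30% and not every replicate reaching it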;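 also: 0% = neutral control wells and 100% = L-leucinethiol positive control wells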
Target sequence (Q9NZ08 whole entry, looked up): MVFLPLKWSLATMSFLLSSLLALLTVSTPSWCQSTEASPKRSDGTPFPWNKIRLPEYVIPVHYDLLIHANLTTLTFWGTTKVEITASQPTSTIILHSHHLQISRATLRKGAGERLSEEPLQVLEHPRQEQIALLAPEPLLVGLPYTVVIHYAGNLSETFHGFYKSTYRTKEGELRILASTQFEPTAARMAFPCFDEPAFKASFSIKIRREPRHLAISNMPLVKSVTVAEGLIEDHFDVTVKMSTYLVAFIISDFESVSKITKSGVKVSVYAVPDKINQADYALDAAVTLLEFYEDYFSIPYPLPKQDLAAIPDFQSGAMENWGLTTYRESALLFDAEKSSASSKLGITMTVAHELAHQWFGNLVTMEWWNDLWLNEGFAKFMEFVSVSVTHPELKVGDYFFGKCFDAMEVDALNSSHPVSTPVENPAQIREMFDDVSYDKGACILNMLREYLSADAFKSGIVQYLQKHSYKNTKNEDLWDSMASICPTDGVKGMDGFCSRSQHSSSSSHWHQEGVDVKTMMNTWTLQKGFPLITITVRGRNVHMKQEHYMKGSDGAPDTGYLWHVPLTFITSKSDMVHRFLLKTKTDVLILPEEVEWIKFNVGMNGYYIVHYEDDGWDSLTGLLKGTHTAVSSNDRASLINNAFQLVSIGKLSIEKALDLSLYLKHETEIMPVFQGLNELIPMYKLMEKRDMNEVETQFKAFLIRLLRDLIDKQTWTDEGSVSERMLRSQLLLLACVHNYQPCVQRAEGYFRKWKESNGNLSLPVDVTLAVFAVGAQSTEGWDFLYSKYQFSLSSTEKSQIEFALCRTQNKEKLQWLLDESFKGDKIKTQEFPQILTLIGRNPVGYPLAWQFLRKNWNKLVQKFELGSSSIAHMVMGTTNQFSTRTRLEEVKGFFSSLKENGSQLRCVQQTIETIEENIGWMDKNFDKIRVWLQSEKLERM
MLL AF4-AF9 inh – inhibitors of human MLL-AF4/AF9 interaction. AlphaScreen, biotin-AF4 peptide binding to FLAG-AF9. inhibition, % at 10 µM. actives 0.47% (n = 350,000). P42568;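 active = every replicate reaching a set inhibition limit, whatever the replicate mean, cut at about 25% in these data; inconclusive = mean inhibition reaches that limit but some replicates miss it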;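 also: 0% = plate neutral control median and 100% = total signal loss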
The depositor's hits bear a star; ? = inconclusive; · = no result given. The list is not random: actives were taken first. Their share in the collection is about 3.4%.

SMILES	S100A4 MyoIIA	SIRT5 inh	Ecoli rRNA inh	E-selectin induc	ERAP1 HTS inh	MLL AF4-AF9 inh
COc1ccc(-c2csc(C3=C(O)CN(C(C)C)C3=N)n2)cc1OC	-5	2	-35*	·	1	-2
COC(=O)[C@]1(C)N[C@H](CN(C)S(=O)(=O)c2ccc(C)cc2)[C@@H]2C(=O)N(C)C(=O)[C@@H]21	-3	2	-6	·	-1	9
O=C(NC1CCCCC1)C(c1ccccn1)N(C(=O)c1csnn1)C1CCCCC1 (centres undefined)	19	15*	13	4	-1	-2
O=C(Nc1ccc(N2CCCCCC2)cc1)c1ccccc1Cl	-3	-2	-29	·	2	22
CO[C@H]1CN(C)C(=O)c2ccc(NS(=O)(=O)c3ccccc3)cc2OC[C@@H](C)N(C(=O)NC(C)C)C[C@H]1C	-2	3	0	2	1	-1
COc1ccc([Si](C)(C)[C@H]2[C@H](CCO)O[C@@]3(C(=O)N(Cc4ccccc4)c4ccc(N5CCC5=O)cc43)[C@@H]2C)cc1	12	17*	·	·	-2	1
COc1ccc(S(=O)(=O)N(C)C[C@H]2Oc3c(NC(=O)c4nc5ccccc5s4)cccc3C(=O)N([C@H](C)CO)C[C@H]2C)cc1	8	1	4	0	1	-1
COc1ccc(-c2ccc([C@@H]3[C@H]4CN(C(=O)Cc5ccccn5)CC(=O)N4[C@H]3CO)cc2)cc1	·	28*	-4	0	·	·
COc1cc(Cl)c(C)cc1NC(=O)c1ccc2c(SCC(=O)O)c3c(nc2c1)CCCC3	-6	-2	-31	1	-1	1
C[C@H]1CN([C@@H](C)CO)C(=O)c2cc(NC(=O)CCC(F)(F)F)ccc2O[C@H]1CN(C)C	-7	17*	1	·	-1	-2
Cc1ccc2[nH]c(C)c(CCNC(=O)c3c(N)no[n+]3[O-])c2c1	2	-1	-35*	11	-2	2
Cc1[nH]c2ccccc2c1/C=N/Nc1nc2ccccc2[nH]1	2	0	-47*	-1	-9	22
C[C@H]1CN([C@@H](C)CO)S(=O)(=O)c2ccc(C#CC3CC3)cc2O[C@H]1CN(C)C(=O)Cc1ccncc1	-10	1	-4	1	-2	7
C[C@@H]1CN([C@@H](C)CO)C(=O)c2c(c3ccccc3n2C)-c2ccccc2CO[C@H]1CN(C)Cc1ccc(O)cc1	6	-2	-5	0	3	4
O=C(C1CCC1)N1CC[C@@H]2[C@@H](CO)Nc3ccc(C#Cc4ccc(F)cc4)cc3[C@@H]21	43	-11	-7	38*	-10	?
O=C(CN1C(=O)c2cccc3cccc(c23)C1=O)NCCCO	-7	-8	-21	63*	-1	-1
COc1ccc(S(=O)(=O)Nc2ccc3c(c2)C(=O)N([C@H](C)CO)C[C@@H](C)[C@H](CN(C)C(=O)Nc2ccc(F)cc2)OCCCC[C@@H](C)O3)cc1	10	15*	0	0	-2	2
CCc1ccc(NC(=O)c2sc3nc4n(c(=O)c3c2C)CCC4)cc1	3	-4	-4	·	-8	0
CC(C)NC(=O)N(C)C[C@@H]1Oc2ccc(NC(=O)Cc3cn(C)c4ccccc34)cc2C(=O)N([C@H](C)CO)C[C@H]1C	-8	2	0	49*	-3	0
C[C@H](CO)N1C[C@H](C)[C@@H](CN(C)C(=O)Nc2ccc(C(F)(F)F)cc2)OCc2cnnn2CCCC1=O	3	-73	-13	0	0	0
O=C(CN1C(=O)COc2ccccc21)Nc1ccccc1F	1	1	16	·	-4	-1
CNC[C@@H]1Oc2c(NS(=O)(=O)c3c(C)noc3C)cccc2C(=O)N([C@H](C)CO)C[C@@H]1C	10	6	2	0	5	-18
CCN(CC(=O)Nc1c(F)cccc1F)C(=O)c1ccc2c(=O)n3c(nc2c1)CCC3	1	-1	3	·	-1	-1
C[C@@H]1CN([C@@H](C)CO)S(=O)(=O)c2ccc(C#CC3CCCC3)cc2O[C@H]1CN(C)C(=O)Cc1ccncc1	-16	3	-2	16	-1	6
COc1ccccc1C(=O)NNC(=O)c1ccc2ccccc2c1O	3	-2	-16	0	-34	-1
SMILES	S100A4 MyoIIA	SIRT5 inh	Ecoli rRNA inh	E-selectin induc	ERAP1 HTS inh	MLL AF4-AF9 inh
CC(C)NC(=O)N1[C@@H](CO)[C@@H](c2ccccc2)C12CN(C(=O)Cc1cccnc1)C2	125*	1	-1	0	0	-8
CN(C)CCN(Cc1ccccc1)S(=O)(=O)c1ccc(-c2ccc(=O)[nH]n2)s1	-13	16*	1	0	-2	-3
c1ccc(COn2nnc3ccccc32)c(COn2nnc3ccccc32)c1	-10	-5	-43*	·	0	6
Cc1ccc(S(=O)(=O)N[C@H]2C=C[C@@H](CC(=O)NCCCN(C)C)O[C@H]2CO)cc1	13	6	4	0	-3	0
O=C(COC(=O)/C=C/c1ccc(Cl)cc1)NC1CC1	-3	21*	3	-1	2	-13
COc1ccccc1NC(=O)N1C[C@H](O)COC[C@H]2O[C@@H](CC(=O)N3CCC(Cc4ccccc4)CC3)CC[C@@H]21	6	5	-1	0	-1	3
O=C(NN1C(=O)/C(=C/c2cccs2)SC1=S)c1ccncc1	-8	4	-29*	·	8	1
CC(=O)Nc1cc(C(F)(F)F)ccc1N1CCOCC1	2	-4	16	·	2	-8
O=C(COC(=O)c1cc(=O)[nH]c2ccccc12)NC1CCCC1	-5	25*	9	·	-7	-2
COc1ccc2c3c([nH]c2c1)[C@H](CO)N(C(=O)NC(C)C)CC31CN(Cc2ccc(F)cc2)C1	5	1	-2	0	0	31*
C[C@@H]1CN([C@H](C)CO)C(=O)c2cc(NC(=O)C3CC3)ccc2O[C@@H]1CN(C)C(=O)Nc1ccc2c(c1)OCO2	103*	3	-1	0	-3	-5
COc1ccc(S(=O)(=O)Nc2ccc3c(c2)CC(=O)N([C@@H](C)CO)C[C@@H](C)[C@@H](CN(C)CC2CCCCC2)O3)cc1	-14	13	0	-1	-1	2
COc1ccc(NS(=O)(=O)c2cc(N)ccc2N2CCOCC2)cc1	-2	-1	-5	·	-1	1
COc1ccc(N(C)S(=O)(=O)c2cccc(C(=O)Nc3ccc(N4CCOCC4)cc3)c2)cc1	-3	2	-21*	-1	-1	10
CC(C)Oc1ccc(C(CC(=O)O)NC(=O)Cc2ccc(Cl)cc2)cc1 (centres undefined)	-9	5	10	0	-3	2
COCC(=O)N1CC2(C1)CN(Cc1ccccc1Cl)[C@@H](CO)c1c2c2ccc(OC)cc2n1C	-13	1	-4	0	2	-2
